In ChEMBL document CHEMBL1128238, “Synthesis and structure-activity relationships of dequalinium analogues as K+ channel blockers. Investigations on the role of the charged heterocycle” (J Med Chem, 1995):
Values belong to the molecule of their own block, whether it stands above or below them.

Assays:
Rattus norvegicus [1] = species: Rattus norvegicus; assay: Ratio of the concentrations of the test compound and dequalinium that cause 50% inhibition, as determined in the same experiment was reported. (number of neurons tested, n=5).; format: functional
Procedure, shortened: (§1)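 AHP inhibition recorded in cultured rat sympathetic neurones. Each compound was applied at two to four concentrations on at least three cells, generally not above 10–30 μM.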

Rattus norvegicus [2] = species: Rattus norvegicus; assay: Ability to inhibit after-hyperpolarization (AHP) in cultured rat sympathetic neurons. (number of neurons tested, n=5).; format: functional; settings: Sympathetic neuron
Procedure, shortened: (§2)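 SK(Ca) block judged from inhibition of the after-hyperpolarization in cultured rat sympathetic neurones. Each compound was tested at two to four concentrations on at least three cells. Test concentrations above 10–30 μM were generally avoided. The time course of block onset was also noted.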

Rattus norvegicus [3] = species: Rattus norvegicus; assay: Ratio of the concentrations of the test compound and dequalinium that cause 50% inhibition, as determined in the same experiment was reported. (number of neurons tested, n=3).; format: functional; procedure, shortened: as §1
Rattus norvegicus [4] = species: Rattus norvegicus; assay: Ratio of the concentrations of the test compound and dequalinium that cause 50% inhibition, as determined in the same experiment was reported. (number of neurons tested, n=7).; format: functional
Procedure, shortened: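 AHP inhibition in cultured rat sympathetic neurones, with each compound at two to four concentrations on at least three cells. The equieffective molar ratio is the test compound's 50%-inhibitory concentration divided by that of dequalinium, both determined in the same experiment.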

Rattus norvegicus [5] = species: Rattus norvegicus; assay: Ability to inhibit after-hyperpolarization (AHP) in cultured rat sympathetic neurons. (number of neurons tested, n=7).; format: functional; settings: Sympathetic neuron
Procedure, shortened: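 SK(Ca) block measured as inhibition of the after-hyperpolarization in cultured rat sympathetic neurones. Each compound was tested at two to four concentrations on at least three cells, generally not above 10–30 μM. Onset of block was also timed. The 50%-inhibitory concentration was determined.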

Rattus norvegicus [6] = species: Rattus norvegicus; assay: Ratio of the concentrations of the test compound and dequalinium that cause 50% inhibition, as determined in the same experiment was reported. (number of neurons tested, n=18).; format: functional; procedure, shortened: as §1
Rattus norvegicus [7] = species: Rattus norvegicus; assay: Ability to inhibit after-hyperpolarization (AHP) in cultured rat sympathetic neurons. (number of neurons tested, n=18).; format: functional; settings: Sympathetic neuron; procedure, shortened: as §2
Rattus norvegicus [8] = species: Rattus norvegicus; assay: Ability to inhibit after-hyperpolarization (AHP) in cultured rat sympathetic neurons. (number of neurons tested, n=3).; format: functional; settings: Sympathetic neuron; procedure, shortened: as §2
Rattus norvegicus [9] = species: Rattus norvegicus; assay: Ratio of the concentrations of the test compound and dequalinium that cause 50% inhibition, as determined in the same experiment was reported. (number of neurons tested, n=4).; format: functional; procedure, shortened: as §1
Rattus norvegicus [10] = species: Rattus norvegicus; assay: Ability to inhibit after-hyperpolarization (AHP) in cultured rat sympathetic neurons. (number of neurons tested, n=4).; format: functional; settings: Sympathetic neuron; procedure, shortened: as §2
Rattus norvegicus [11] = species: Rattus norvegicus; assay: cells; settings: Sympathetic neuron
Rattus norvegicus [12] = species: Rattus norvegicus; assay: Ratio of the concentrations of the test compound and dequalinium that cause 50% inhibition, as determined in the same experiment was reported. (number of neurons tested, n=6).; format: functional; procedure, shortened: as §1
Rattus norvegicus [13] = species: Rattus norvegicus; assay: Ability to inhibit after-hyperpolarization (AHP) in cultured rat sympathetic neurons. (number of neurons tested, n=6).; format: functional; settings: Sympathetic neuron; procedure, shortened: as §2

Compound: Nc1c2c([n+](CCCCCCCCCC[n+]3c4c(c(N)c5ccccc53)CCCC4)c3ccccc13)CCCC2
- EMR (Rattus norvegicus [1]): 0.9
- IC50 (Rattus norvegicus [2]): 1 µM

Compound: CCCC[n+]1c(C)cc(N)c2ccccc21
- EMR (Rattus norvegicus [3]): 12

Compound: Nc1cc[n+](CCCCCCCCCC[n+]2ccc(N)cc2)cc1
- EMR (Rattus norvegicus [4]): 33
- IC50 (Rattus norvegicus [5]): 35 µM

Compound: Nc1cc[n+](CCCC#CC#CCCC[n+]2ccc(N)cc2)cc1.O.O.[Cl-].[Cl-]
- EMR (Rattus norvegicus [9]): 4.7

Compound: C[n+]1cccnc1NCCCCCCCCCCNc1nccc[n+]1C
- EMR (Rattus norvegicus [1]): >10
- IC50 (Rattus norvegicus [2]): > 10 µM

Compound: CCCCCCCCCC[n+]1c(C)cc(N)c2ccccc21
- EMR (Rattus norvegicus [3]): 4.7
- IC50 (Rattus norvegicus [8]): 5.5 µM

Compound: Cc1cc(N)c2ccccc2[n+]1CCCC#CC#CCCC[n+]1c(C)cc(N)c2ccccc21
- EMR (Rattus norvegicus [3]): 2.4
- IC50 (Rattus norvegicus [8]): 1.6 µM

Compound: CC[N+](CC)(CC)CCCCCCCCCC[n+]1c(C)cc(N)c2ccccc21.[I-].[I-]
- EMR (Rattus norvegicus [3]): 17
- IC50 (Rattus norvegicus [8]): 18 µM

Compound: O=[N+]([O-])c1cc[n+]([O-])c(NCCCCCCCCCCNc2cc([N+](=O)[O-])cc[n+]2[O-])c1
- EMR (Rattus norvegicus [9]): >30
- IC50 (Rattus norvegicus [10]): > 30 µM

Compound: Nc1c2c(nc3ccccc13)CCCC2 [TACRINE]
- IC50 (Rattus norvegicus [11]): 30 µM

Compound: Cc1n(C)c2ccccc2[n+]1CCCCCCCCCC[n+]1c(C)n(C)c2ccccc21.O.O.[Cl-].[Cl-]
- EMR (Rattus norvegicus [9]): >10
- IC50 (Rattus norvegicus [10]): > 10 µM

Compound: c1ccc2c[n+](CCCCCCCCCC[n+]3ccc4ccccc4c3)ccc2c1
- EMR (Rattus norvegicus [1]): 80
- IC50 (Rattus norvegicus [2]): 25 µM

Continued, in another order:

- IC50 (Rattus norvegicus [7]): 0.74 µM
Compound: Cc1cc(N)c2ccccc2[n+]1CCCCCCCCCC[n+]1c(C)cc(N)c2ccccc21.[Cl-].[Cl-] [DEQUALINIUM CHLORIDE]
- EMR (Rattus norvegicus [6]): 1

- IC50 (Rattus norvegicus [8]): 6.7 µM
Compound: c1ccc2c(NCCCCCCCCCCNc3c4ccccc4nc4ccccc34)c3ccccc3nc2c1
- EMR (Rattus norvegicus [3]): 12.2

- IC50 (Rattus norvegicus [10]): 16 µM
Compound: Cn1c[n+](CCCCCCCCCC[n+]2cn(C)c3ccccc32)c2ccccc21
- EMR (Rattus norvegicus [9]): 77

- IC50 (Rattus norvegicus [10]): 21 µM
Compound: C[n+]1c(CCCCCCCCCCCCc2ccc3ccccc3[n+]2C)ccc2ccccc21
- EMR (Rattus norvegicus [9]): 33

- IC50 (Rattus norvegicus [2]): 4.7 µM
Compound: Brc1c[n+](CCCCCCCCCC[n+]2cc(Br)c3ccccc3c2)cc2ccccc12
- EMR (Rattus norvegicus [1]): 7.6

- IC50 (Rattus norvegicus [8]): 5.5 µM
Compound: Nc1ccnc(NCCCCCCCCCCNc2cc(N)ccn2)c1
- EMR (Rattus norvegicus [3]): 5

- IC50 (Rattus norvegicus [8]): 9.5 µM
Compound: COc1cc(CCCCCCCCCCc2cc(OC)c3ccccc3[n+]2C)[n+](C)c2ccccc12
- EMR (Rattus norvegicus [3]): 27

- IC50 (Rattus norvegicus [2]): 21 µM
Compound: [Br-].[Br-].c1ccc2c(c1)ccc[n+]2CCCCCCCCCC[n+]1cccc2ccccc21
- EMR (Rattus norvegicus [1]): 15

- IC50 (Rattus norvegicus [13]): 72 µM
Compound: C[n+]1c(CCCCCCCCCCc2ccc3ccccc3[n+]2C)ccc2ccccc21
- EMR (Rattus norvegicus [12]): 130
